According to ChEMBL document CHEMBL1142529:

Experiments:
[1] = molecular target: T1, Quinolone resistance protein NorA (Staphylococcus aureus) (UniProt P0A0J7); experiment: Inhibition of NorA efflux pump in Staphylococcus aureus 1199 assessed as fold reduction of ciprofloxacin MIC at 25 ug/ml
T1 sequence (whole entry): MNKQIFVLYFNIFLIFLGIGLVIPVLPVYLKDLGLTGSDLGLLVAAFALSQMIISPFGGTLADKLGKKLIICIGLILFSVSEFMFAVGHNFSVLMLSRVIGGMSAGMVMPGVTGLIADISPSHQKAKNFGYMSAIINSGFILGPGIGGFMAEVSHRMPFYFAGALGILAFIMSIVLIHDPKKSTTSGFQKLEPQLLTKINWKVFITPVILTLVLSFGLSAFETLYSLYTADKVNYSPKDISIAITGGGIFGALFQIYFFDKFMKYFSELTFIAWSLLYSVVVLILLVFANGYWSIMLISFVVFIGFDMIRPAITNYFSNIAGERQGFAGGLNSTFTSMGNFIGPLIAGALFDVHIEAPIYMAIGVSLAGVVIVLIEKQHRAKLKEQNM
Procedure, shortened: (§1)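 Broth checkerboard synergy in Mueller–Hinton broth with twofold serial dilutions. Each candidate EPI was run at seven concentrations (100–1.56 µg/mL) against ciprofloxacin at 10 concentrations (16–0.03 µg/mL). Incubation was 18 h at 37 °C, and growth was scored visually. The fold drop in ciprofloxacin MIC was read at the stated EPI concentration.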

[2] = molecular target: T1, Quinolone resistance protein NorA (Staphylococcus aureus); experiment: Inhibition of NorA efflux pump in Staphylococcus aureus 1199B assessed as fold reduction of ciprofloxacin MIC at 25 ug/ml; procedure, shortened: as §1
[3] = molecular target: T1, Quinolone resistance protein NorA (Staphylococcus aureus); experiment: Inhibition of NorA efflux pump in Staphylococcus aureus 1199 assessed as fold reduction of ciprofloxacin MIC at 6.25 ug/ml; procedure, shortened: as §1
[4] = molecular target: T1, Quinolone resistance protein NorA (Staphylococcus aureus); experiment: Inhibition of NorA efflux pump in Staphylococcus aureus 1199B assessed as fold reduction of ciprofloxacin MIC at 6.25 ug/ml; procedure, shortened: as §1
[5] = molecular target: T1, Quinolone resistance protein NorA (Staphylococcus aureus); experiment: Inhibition of NorA efflux pump in Staphylococcus aureus 1199 assessed as fold reduction of ciprofloxacin MIC at 3.12 ug/ml; procedure, shortened: as §1
[6] = molecular target: T1, Quinolone resistance protein NorA (Staphylococcus aureus); experiment: Inhibition of NorA efflux pump in Staphylococcus aureus 1199B assessed as fold reduction of ciprofloxacin MIC at 3.12 ug/ml; procedure, shortened: as §1
[7] = molecular target: T1, Quinolone resistance protein NorA (Staphylococcus aureus); experiment: Inhibition of NorA efflux pump in Staphylococcus aureus 1199 assessed as fold reduction of ciprofloxacin MIC at >100 ug/ml; procedure, shortened: as §1
[8] = molecular target: T1, Quinolone resistance protein NorA (Staphylococcus aureus); experiment: Inhibition of NorA efflux pump in Staphylococcus aureus 1199B assessed as fold reduction of ciprofloxacin MIC at >100 ug/ml
[9] = molecular target: T1, Quinolone resistance protein NorA (Staphylococcus aureus); experiment: Inhibition of NorA efflux pump in Staphylococcus aureus 1199 assessed as fold reduction of ciprofloxacin MIC at 12.5 ug/ml; procedure, shortened: as §1
[10] = molecular target: T1, Quinolone resistance protein NorA (Staphylococcus aureus); experiment: Inhibition of NorA efflux pump in Staphylococcus aureus 1199B assessed as fold reduction of ciprofloxacin MIC at 12.5 ug/ml; procedure, shortened: as §1
[11] = molecular target: T1, Quinolone resistance protein NorA (Staphylococcus aureus); experiment: Inhibition of NorA efflux pump in Staphylococcus aureus 1199B assessed as fold reduction of ciprofloxacin MIC at 1.5 ug/ml; procedure, shortened: as §1
[12] = molecular target: T1, Quinolone resistance protein NorA (Staphylococcus aureus); experiment: Inhibition of NorA efflux pump in Staphylococcus aureus 1199 assessed as fold reduction of ciprofloxacin MIC at 1.5 ug/ml; procedure, shortened: as §1
[13] = molecular target: T1, Quinolone resistance protein NorA (Staphylococcus aureus); experiment: Inhibition of NorA efflux pump in Staphylococcus aureus 1199B assessed as fold reduction of ciprofloxacin MIC at 100 ug/ml; procedure, shortened: as §1
[14] = molecular target: T1, Quinolone resistance protein NorA (Staphylococcus aureus); experiment: Inhibition of NorA efflux pump in Staphylococcus aureus 1199 assessed as fold reduction of ciprofloxacin MIC at 100 ug/ml; procedure, shortened: as §1

In the case of COC(=O)[C@H]1[C@H]2C[C@@H]3c4[nH]c5cc(OC)ccc5c4CCN3C[C@H]2C[C@@H](OC(=O)c2cc(OC)c(OC)c(OC)c2)[C@@H]1OC, the fold change (FC) [1] is reported as 2 and the fold change (FC) [2] is reported as 4.

For CC(=O)Nc1ccccc1NC(=O)/C=C/C=C/c1ccc2c(c1)OCO2, the fold change (FC) [3] was 0, the fold change (FC) [1] was 2 and the fold change (FC) [4] was 2. The fold change (FC) [2] was 4.

In the case of O=C(/C=C/C=C/c1ccc2c(c1)OCO2)Nc1ccc2ncsc2c1, the fold change (FC) [5] is reported as 0 and the fold change (FC) [6] is reported as 2.

CCN(CC)C(=O)/C=C/C=C/c1ccc2c(c1)OCO2 gave a fold change (FC) [1] of 0 and a fold change (FC) [2] of 2.

Compound O=C(CCCCc1ccc2c(c1)OCO2)Nc1ccc(C(=O)Nc2ccccc2)cc1 has a fold change (FC) [7] of 0 and a fold change (FC) [8] of 0.

CC(C)c1cc2c(c(O)c1O)[C@@]1(C(=O)O)CCCC(C)(C)[C@@H]1CC2 gave a fold change (FC) [1] of 2 and a fold change (FC) [2] of 2.

In the case of O=C(/C=C/C=C/c1ccc2c(c1)OCO2)Nc1ccc(CO)cc1, the fold change (FC) [3] is reported as 0 and the fold change (FC) [4] is reported as 2.

Compound O=C(/C=C/C=C/c1ccc2c(c1)OCO2)Nc1ccc(C(=O)Nc2ccccc2)cc1 has a fold change (FC) [1] of 0, a fold change (FC) [5] of 0 and a fold change (FC) [2] of 4. The fold change (FC) [6] was 2.

CC(C)CNC(=O)CCCCc1ccc2c(c1)OCO2 was tested, and the fold change (FC) [7] was 0 and the fold change (FC) [8] was 0.

For Cc1ccccc1NC(=O)/C=C/C=C/c1ccc2c(c1)OCO2, the fold change (FC) [7] was 0 and the fold change (FC) [8] was 0.

Compound O=C(/C=C/C=C/c1ccc2c(c1)OCO2)Nc1ccccc1 has a fold change (FC) [9] of 2 and a fold change (FC) [10] of 2.

Compound CC(C)CNC(=O)/C=C/C=C/c1ccc2c(c1)OCO2 has a fold change (FC) [1] of 0 and a fold change (FC) [2] of 2.

N#Cc1cccc(NC(=O)CCCCc2ccc3c(c2)OCO3)c1 gave a fold change (FC) [7] of 0 and a fold change (FC) [8] of 0.

CC[C@@H](CO)NC(=O)/C=C/C=C/c1ccc2c(c1)OCO2 showed a fold change (FC) [1] of 0 and a fold change (FC) [2] of 2.

For O=C(/C=C/C=C/c1ccc2c(c1)OCO2)Nc1ccc2c(c1)OCO2, the fold change (FC) [7] was 0 and the fold change (FC) [8] was 0.

With N#CCc1ccc(NC(=O)/C=C/C=C/c2ccc3c(c2)OCO3)cc1 the fold change (FC) [1] was 0 and the fold change (FC) [2] was 2.

O=C(/C=C/C=C/c1ccc2c(c1)OCO2)NCC(O)c1ccccc1 (stereo not given) gave a fold change (FC) [9] of 0 and a fold change (FC) [10] of 2.

In the case of O=C(/C=C/C=C/c1ccc2c(c1)OCO2)Nc1cccc(CO)c1, the fold change (FC) [1] is reported as 0 and the fold change (FC) [2] is reported as 2.

In the case of CC(=O)Nc1ccc(NC(=O)/C=C/C=C/c2ccc3c(c2)OCO3)cc1, the fold change (FC) [3] is reported as 0, the fold change (FC) [1] is reported as 2 and the fold change (FC) [4] is reported as 2. For the same compound, the fold change (FC) [2] was 4.

Compound CC(=O)Nc1cccc(NC(=O)/C=C/C=C/c2ccc3c(c2)OCO3)c1 has a fold change (FC) [3] of 0, a fold change (FC) [4] of 2 and a fold change (FC) [9] of 2. For the same compound, the fold change (FC) [10] was 4.

For O=C(/C=C/C=C/c1ccc2c(c1)OCO2)Nc1nc2ccccc2s1, the fold change (FC) [3] was 2 and the fold change (FC) [4] was 2.

In the case of O=C(/C=C/C=C/c1ccc2c(c1)OCO2)Nc1ccc(NC(=O)c2ccccc2)cc1, the fold change (FC) [5] is reported as 0 and the fold change (FC) [6] is reported as 2.

N#Cc1cccc(NC(=O)/C=C/C=C/c2ccc3c(c2)OCO3)c1 gave a fold change (FC) [3] of 0, a fold change (FC) [11] of 2 and a fold change (FC) [4] of 4. The fold change (FC) [12] was 0.

With CC(C)NC(=O)/C=C/C=C/c1ccc2c(c1)OCO2 the fold change (FC) [1] was 0 and the fold change (FC) [2] was 2.

For CCCCNC(=O)/C=C/C=C/c1ccc2c(c1)OCO2, the fold change (FC) [13] was 0 and the fold change (FC) [14] was 0.

NC(=O)c1ccc(NC(=O)/C=C/C=C/c2ccc3c(c2)OCO3)cc1 showed a fold change (FC) [1] of 0 and a fold change (FC) [2] of 2.

COc1ccc(NC(=O)/C=C/C=C/c2ccc3c(c2)OCO3)cc1 gave a fold change (FC) [7] of 0 and a fold change (FC) [8] of 0.

CCCNC(=O)/C=C/C=C/c1ccc2c(c1)OCO2 gave a fold change (FC) [7] of 0 and a fold change (FC) [8] of 0.

Work on N#Cc1ccc(NC(=O)/C=C/C=C/c2ccc3c(c2)OCO3)cc1 yielded a fold change (FC) [1] of 0 and a fold change (FC) [2] of 2.

For CN1CCN(C(=O)/C=C/C=C/c2ccc3c(c2)OCO3)CC1, the fold change (FC) [1] was 0 and the fold change (FC) [2] was 2.

O=C(/C=C/C=C/c1ccc2c(c1)OCO2)N1CCOCC1 gave a fold change (FC) [7] of 0 and a fold change (FC) [8] of 0.

CC[C@H](CO)NC(=O)/C=C/C=C/c1ccc2c(c1)OCO2 was tested, and the fold change (FC) [7] was 0 and the fold change (FC) [8] was 0.

Work on N#CCc1ccccc1NC(=O)/C=C/C=C/c1ccc2c(c1)OCO2 yielded a fold change (FC) [7] of 0 and a fold change (FC) [8] of 0.

In the case of CC(C)N(C(=O)/C=C/C=C/c1ccc2c(c1)OCO2)C(C)C, the fold change (FC) [1] is reported as 2 and the fold change (FC) [2] is reported as 2.

With O=C(/C=C/C=C/c1ccc2c(c1)OCO2)Nc1ccccc1CO the fold change (FC) [1] was 0 and the fold change (FC) [2] was 2.
